OX1R antag-1 = OX1R (HCRTR1) antagonists, primary screen, fluorescence, CHO/OX1R cells, Fluo-8 calcium, orexin A | Orexin/Hypocretin receptor type 1 (Homo sapiens), O43613 | Fluo-8 calcium fluorescence | inhibition, % at 5 µM | actives 0.43% (n = 330,000) | AID 434989, 2010;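 active means inhibition above its plate's threshold, mean inhibition of all tested compounds on the plate plus 3 SD, cut at about 37% in these data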;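 further: 0% = orexin A challenge wells and 100% = SB-334867-A antagonist wells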
Target sequence (O43613 whole entry, looked up): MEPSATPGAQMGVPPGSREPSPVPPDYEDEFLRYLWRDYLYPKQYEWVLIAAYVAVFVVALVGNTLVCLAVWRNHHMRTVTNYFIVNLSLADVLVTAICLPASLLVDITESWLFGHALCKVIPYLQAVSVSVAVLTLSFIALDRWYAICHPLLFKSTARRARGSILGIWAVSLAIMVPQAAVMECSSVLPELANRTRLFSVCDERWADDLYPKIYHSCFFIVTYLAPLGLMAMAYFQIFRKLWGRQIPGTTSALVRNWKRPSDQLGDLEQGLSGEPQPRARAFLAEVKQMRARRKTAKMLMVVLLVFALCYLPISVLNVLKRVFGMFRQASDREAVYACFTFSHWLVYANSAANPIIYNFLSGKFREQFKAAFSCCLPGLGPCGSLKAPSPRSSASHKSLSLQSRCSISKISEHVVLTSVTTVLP
TAAR1 agonist = human TAAR1 agonists, primary screen, Fluo-8 calcium fluorescence, CHO RD-HGA16 cells | actives 0.99% (n = 360,000) | activation, % at 3 µM | vehicle wells 0%, saturating PEA agonist 100% | AID 624467, 2012;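 active means activation above the mean activation of all test compounds in the run plus 3 SD, cut at about 38% in these data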
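System: CHO-derived RD-HGA16 cells with stable Gα16 and human TAAR1. Times: 17-24 h plating, Fluo-8 75 min 37 °C, 30 min RT. Measured by: calcium-sensitive Fluo-8 signal, excitation 470-495, emission 515-575 nm. Read-out basis: % activation relative to PEA EC100 response. Control set: DMSO and PEA EC100. Repeats: no replicates (n 1).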
CHO parental Ca = ATP-evoked calcium signal inhibitors, parental CHO, primary screen, counter-screen for OX1R antagonist project, cell-based, fluorescence, Fluo-8 calcium dye | inhibition, % at 5.6 µM | actives 0.63% (n = 330,000) | AID 463079, 2010 | parental CHO-K1, ATP-induced calcium, Fluo-8 fluorescence;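 active means inhibition above that plate's mean sample inhibition plus 3 SD, cut at about 26% in these data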;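 further: 0% = ATP-challenged DMSO wells and 100% = DMSO wells without ATP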
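Assay system – parental CHO cells · Reagent – ATP stimulus · Detection – intracellular calcium via Fluo-8 no-wash fluorescent dye · Evaluation – percent inhibition of ATP-evoked calcium rise, normalized to controls · Controls – ATP wells versus no-ATP DMSO wells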
OX1R antag-2 = antagonists of human orexin 1 receptor (OX1R); actives 1.8% (n = 330,000); Orexin/Hypocretin receptor type 1 (Homo sapiens), O43613; inhibition, % at 6.6 µM; OX1R-expressing cells, FRET antagonist read-out; AID 485270, 2010; in the data active means inhibition mostly above about 38%, no sharp cut-off; inactive means mostly below about 40%;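 further: 0% = agonist challenge alone and 100% = reference antagonist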
GPR7 antagonist = GPR7 receptor antagonists, primary screen, cell-based, fluorescence, single concentration | GPR7-expressing cells, fluorescence antagonist assay | inhibition, % at 4.4 µM | actives 1.1% (n = 290,000) | AID 1861, 2009; in the data active means inhibition above about 16%, passing the limit was not always enough;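 further: cells stimulated with the agonist NPW; 0% = agonist with vehicle and 100% = vehicle without agonist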
TAAR1 antag = human TAAR1 antagonists, primary screen, Fluo-8 calcium fluorescence, CHO RD-HGA16 cells; Trace amine-associated receptor 1 (Homo sapiens), Q96RJ0; antagonist; inhibition, % at 3 µM; actives 1.5% (n = 360,000); AID 624466, 2012;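 active means inhibition above a per-plate cutoff, the mean inhibition of test compounds on that plate plus 3 SD, cut at about 49% in these data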;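 further: 0% = DMSO plus EC80 beta-PEA response and 100% = DMSO alone without agonist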
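Test system: RD-HGA16 CHO cells with stable hTAAR1 and Gα16 / Probe or stimulus: EC80 β-phenethylamine stimulus / Times: seeding 17-24 h prior, 75-min 37 °C, 30-min RT dye loading / Detection: Fluo-8 calcium-sensitive fluorescence / Read-out basis: % inhibition scaled between DMSO and EC80 PEA controls / Repeats: singlicate, one well per test compound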
TAAR1 nonsel count = nonselective antagonists in TAAR1 counter-screen cells, counter-screen for hTAAR1 antagonist project, cell-based, fluorescence, calcium; shares compounds with TAAR1 antag; counterscreen cell line, antagonist mode; inhibition, % at 3 µM; actives 77% (n = 2,400); AID 651780, 2012; in the data active means inhibition above about 22%;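 further: CHO-Ga16 host cells stimulated with ATP at an EC80 level; 0% = agonist EC80 plus vehicle and 100% = vehicle without agonist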
TAAR1 antag conf = human TAAR1 antagonists, retest of hits, confirmation, cell-based, fluorescence; shares compounds with TAAR1 antag; TAAR1-expressing cells, fluorescence antagonist read-out; inhibition, % at 3 µM; actives 40% (n = 2,400); AID 651785, 2012; in the data active means inhibition above about 49%;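 further: CHO-Ga16 host cells challenged with agonist PEA near its EC80; 0% = agonist at EC80 plus vehicle and 100% = vehicle with no agonist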
Ga16 nonsel ag = calcium activation in Ga16-expressing cells, counter-screen for TAAR1 antagonist project, cell-based, fluorescence. shares compounds with TAAR1 antag. agonist counterscreen. activation, % at 3 µM. actives 18% (n = 2,400); in the data active means activation above about 12%;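 further: 0% = vehicle wells and 100% = saturating stimulus response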
TAAR1 ag counter = TAAR1 activation by candidate antagonists – cell-based, fluorescence, counter-screen for TAAR1 antagonist project. hTAAR1 cell line, agonist mode. activation, % at 3 µM. shares compounds with TAAR1 antag. AID 651955, 2012. actives 2% (n = 2,400); in the data active means activation above about 37%;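 further: CHO cells stably expressing TAAR1 with calcium dye readout; 0% = DMSO vehicle and 100% = full agonist response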
An asterisk follows results filed as active; / = no result shown. Compounds with a hit are over-represented: about 4.6% of the library has one in this group of screens.

SMILES | OX1R antag-1 | TAAR1 agonist | CHO parental Ca | OX1R antag-2 | GPR7 antagonist | TAAR1 antag | TAAR1 nonsel count | TAAR1 antag conf | Ga16 nonsel ag | TAAR1 ag counter
CCCCCc1c(-c2ccccc2F)ncn1CCc1ccccc1OC | / | 17.6 | / | / | / | 60.5* | 39.1* | 58.8* | 21.5* | 47.7*
CC(=O)Nc1cccc(NC(=O)c2cc(-c3cccnc3)nc3ccc(Cl)cc23)c1 | -11.3 | 14.4 | 8.9 | 38.0 | 3.1 | 86.0* | 30.8* | 55.2* | 10.3 | 9.6
COc1ccc(-c2cc(C(=O)N/N=C/c3cccnc3)c3ccccc3n2)cc1 | / | 6.0 | / | / | 3.4 | 11.4 | / | / | / | /
O=C(c1ccccn1)N1CCCC(N2CCN(Cc3ccc4c(c3)OCO4)CC2)C1 (stereo not given) | -0.5 | 0.7 | -2.2 | 4.7 | -3.9 | -24.9 | / | / | / | /
COC(=O)C1=C(C)N(Cc2ccc(C(F)(F)F)cc2)C(=NCc2ccc3c(c2)OCO3)NC1c1cccc(Cl)c1 (stereo not given) | / | 28.7 | / | / | / | 49.0* | 31.0* | 29.9 | 13.7* | 33.7
CCOc1ccc(N2C(=O)CC(NCCc3ccncc3)C2=O)cc1 (stereo not given) | 9.6 | 8.5 | -8.4 | 11.2 | -11.2 | -1.0 | / | / | / | /
COc1cccc(C(=O)Nc2ccc(NC(C)=O)cc2)c1 | 3.6 | 3.4 | -2.2 | 3.2 | -3.0 | 3.9 | / | / | / | /
COc1cccc(-c2nn(-c3ccccc3)cc2C(=O)Nc2nccs2)c1 | -15.3 | 8.3 | -12.7 | 59.6 | -6.0 | 65.3* | 19.5 | 49.2* | 4.1 | 3.5
CC(C)CC(c1nnnn1CCc1ccccc1)N1CCN(C(=O)c2ccco2)CC1 (stereo not given) | -22.9 | 10.1 | -5.8 | 11.8 | 4.4 | -10.2 | / | / | / | /
CCc1nc2ccc(C(=O)NCCOc3ccc(OC)cc3)cn2c1N(C)Cc1cccs1 | / | 0.4 | / | / | / | 62.4* | 29.2* | 33.0 | 5.1 | 0.5
COc1ccc(-c2n[nH]c(C)c2-c2cnn(-c3ccccc3)c2)c(O)c1C | -13.0 | 23.5 | -13.4 | 15.0 | -17.8 | 41.4 | / | / | / | /
COc1ccc(CCN2C(=O)c3cccc4c(C(=O)N5CCCCC5)ccc(c34)C2=O)cc1OC | -23.0 | 20.6 | -19.4 | 14.5 | -2.6 | 61.3* | 36.5* | 60.7* | 12.4* | 13.2
COc1ccc(-n2c(=O)c(CCC(=O)NCCc3ccccc3F)nc3ccccc32)cc1 | -5.8 | 5.3 | -19.2 | 0.6 | / | -15.5 | / | / | / | /
COc1ccc2cc(C3(C)NC(=O)N(CC(=O)N4CCCCC4)C3=O)ccc2c1 (stereo not given) | -20.9 | 2.0 | -14.7 | 5.0 | / | 9.0 | / | / | / | /
O=C(NC1CC2CCCC(C1)N2C(=O)Nc1ccccc1)C1CC1 (stereo not given) | -6.5 | 2.4 | -9.5 | 28.3 | -12.2 | -11.0 | / | / | / | /
Cc1ccc(S(=O)(=O)Nc2ccncc2)c(C)c1 | -7.3 | 2.9 | -9.7 | 4.6 | -4.3 | -2.6 | / | / | / | /
O=C(Cn1ccc2ccccc2c1=O)NCCC(=O)Nc1cccc(Cl)c1 | -11.9 | / | -20.1 | 7.2 | -8.4 | / | / | / | / | /

Screening data as filed in PubChem.
